In series [1] the test system is Tobacco mosaic virus. The series can be described thus: In vivo antiviral activity against TMV assessed as inactivation effect at 500 ug/ml. In kind it is functional.
Series [2] concerns Tobacco mosaic virus. The series can be described thus: In vitro antiviral activity against TMV at 500 ug/ml. In kind it is functional.
Series [3] in a line: Cytotoxicity against human TZM-bl cells at 10 uM after 48 hrs by MTT assay. In kind it is cell-based.
In series [4] the test system is Tobacco mosaic virus. The series can be described thus: In vivo antiviral activity against TMV assessed as protection effect at 500 ug/ml. The format is functional.
Series [5] deals with Tobacco mosaic virus. The series is described as follows: In vivo antiviral activity against TMV assessed as curative effect at 500 ug/ml. The format is functional.
Series [6] deals with Human immunodeficiency virus. The series can be described thus: Antiviral activity against HIV infected in human TZM-bl cells at 10 uM after 48 hrs by measuring luciferase activity by luminometer analysis. The format is functional. Particulars: Human immunodeficiency virus 1, TZM-bl. The procedure, abridged: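 TZM-bl cells seeded at 10⁴ cells/well; samples (from DMSO stocks) added next day, then pseudotyped HIV; final DMSO 2%. Incubated 48 h at 37 °C in humidified CO₂. Steady-glow luciferase substrate added, lysis 20 min in dark, luminescence read. AZT and MK-0518 as positive controls; expressed as percent inhibition.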

The term inhibition denotes the relative decrease from the control value, in per cent.

As to `O=C(NCc1ccc(F)cc1)c1c(C(F)(F)F)nn(Cc2cccs2)c(=O)c1NCc1ccc(F)cc1`, the Activity in series [1] was 19.5%; in series [3], “Non-toxic”; in series [4] it was 24.7%; in series [5], 23.6%. Also, in series [2], the inhibition at 500 µg/mL is 30%. For the same compound, the inhibition at 10 µM in series [6] amounted to 12.7%.
`COC(=O)c1c(C(F)(F)F)nn(C)c(=O)c1OC`: the Activity is given as 27.3% in series [1], “Non-toxic” in series [3], 20.5% in series [4] and 26.5% in series [5]. Also, in series [2], the inhibition at 500 µg/mL was determined as 25%. Besides, the inhibition at 10 µM in series [6] is -4%.
With `Cn1nc(C(F)(F)F)c(C(=O)NCc2ccc(F)cc2)c(O)c1=O`, the Activity in series [1] is reported as 25.4%; in series [3], “Non-toxic”; in series [4], 32.8%; in series [5], 28.4%. In addition, the inhibition at 500 µg/mL in series [2] is 19.6%. In series [6], the inhibition at 10 µM is -3.5%.
With `Cn1nc(C(F)(F)F)c(C(=O)NCc2ccc(F)cc2)c(NCc2ccc(F)cc2)c1=O`, the Activity in series [1] is 23.9%; in series [3] it was “Non-toxic”; in series [4], 17.5%; in series [5], 11.3%. In addition, the inhibition at 500 µg/mL in series [2] came to 8.6%. Further, in series [6], the inhibition at 10 µM was 53.5%.
As to `COC(=O)c1c(C(F)(F)F)nn(C/C=C/c2ccccc2)c(=O)c1OC`, the Activity in series [1] was 23.7%; in series [3] it was “Non-toxic”; in series [4], 22.9%; in series [5] it was 29.8%. Also, in series [2], the inhibition at 500 µg/mL was 20.3%. For the same compound, in series [6], the inhibition at 10 µM is -19.4%.
For the compound `O=C(NCc1ccc(F)cc1)c1c(C(F)(F)F)nn(C/C=C/c2ccccc2)c(=O)c1O`, the Activity in series [1] is 0%; in series [3], “Non-toxic”; in series [4] it was 12.2%; in series [5], 10.2%. In series [2], the inhibition at 500 µg/mL is 18.4%. The inhibition at 10 µM in series [6] is -27.2%.
Take `COC(=O)c1c(C(F)(F)F)nn(C(C)(C)C)c(=O)c1OC`: the Activity in series [1] is recorded as 0%; in series [3] it was “Non-toxic”; in series [4], 5.7%; in series [5] it was 6.3%. Also, the inhibition at 500 µg/mL in series [2] turned out to be 0%. In addition, the inhibition at 10 µM in series [6] is -6.5%.
On to `CC(C)(C)n1nc(C(F)(F)F)cc(NCc2ccc(F)cc2)c1=O`, for which the Activity is 15.3% in series [1], “Non-toxic” in series [3], 30.2% in series [4] and 20.2% in series [5]. Besides, in series [2], the inhibition at 500 µg/mL was found to be 26.2%. Further, the inhibition at 10 µM in series [6] was determined as 41.9%.
With `CC(C)(C)n1nc(C(F)(F)F)cc(O)c1=O`, the Activity in series [1] is reported as 18.6%; in series [3], “Non-toxic”; in series [4], 23.1%; in series [5], 27.2%. The inhibition at 500 µg/mL in series [2] worked out at 31.7%. In addition, the inhibition at 10 µM in series [6] was -11.6%.
